An excerpt weighted towards active compounds, which were near 1.1% of everything screened.
G6PDH CS: L. mesenteroides G6PDH inhibitors, counter-screen for G6PDH-coupled screening assays, biochemical, Leuconostoc mesenteroides enzyme; hit rate 0.12% among 200,000; glucose-6-phosphate dehydrogenase [Leuconostoc mesenteroides]; Purified L. mesenteroides G6PDH, diaphorase/resazurin coupled fluorescence, 45 min; inhibition, % at 5 µM; in the data active = inhibition above about 50%
Diaph act CS: compounds boosting diaphorase resazurin reduction – biochemical, uHTS, resorufin fluorescence, counter-screen for diaphorase-coupled primary assays, primary screen; Diaphorase/resazurin coupled assay, 16 min; stronger effect = higher value; 1 = vehicle wells, 0 = NADH-free wells; activation factor at 20 µM; hit rate 0.005% among 190,000; AID 1229, 2008;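 active = diaphorase activity raised at least twofold by the compound at 20 µM; inactive = activation factor below 2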
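System – purified diaphorase enzyme from Clostridium kluyveri · Input – enzyme 0.07 U/mL final · Also added – final NADH 0.114 mM, resazurin 0.1 mM · Measured by – fluorescence of resorufin, 544 nm excitation, 590 nm emission · Timing – 16 min enzyme reaction, ambient temperature · Measure – resorufin increase flagging diaphorase activators or reducers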
Diaph inh CS: diaphorase inhibitors and chemical oxidizers, primary screen, counter-screen for diaphorase-coupled primary assays, biochemical, uHTS, resorufin fluorescence. AID 1217, 2008. hit rate 0.69% among 190,000. inhibition, % at 20 µM. diaphorase resazurin-to-resorufin fluorescence, NADH, 16 min; bacterial (C. kluyveri) enzyme, not human;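 active = primary screen inhibition at 20 µM above a set limit, cut at about 50% in these data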;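 note: plate controls were DMSO with full reaction for no effect and wells lacking NADH for full effect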
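Test system: Clostridium kluyveri diaphorase enzyme / Quantity: diaphorase at 0.14 U/mL in enzyme working solution / Incubation: 16-min room-temperature incubation before reading / Benchmarks: NADH-free wells as positive control, DMSO-only neutral wells / Signal: resorufin fluorescence 544/590 nm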
PMI act satM6P: human PMI activators, high substrate, primary screen, biochemical, fluorescence intensity, near-saturating mannose 6-phosphate | hit rate 0.34% among 190,000 | Mannose-6-phosphate isomerase (Homo sapiens), P34949 | AID 1216, 2008 | coupled PMI enzyme assay, resazurin fluorescence, 20 min; stronger effect = higher value; 1 = untreated enzyme, 0 = substrate-free blank | activation factor at 20 µM;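 active = activation factor of 2 or more at 20 µM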
Target sequence (P34949 whole entry, looked up): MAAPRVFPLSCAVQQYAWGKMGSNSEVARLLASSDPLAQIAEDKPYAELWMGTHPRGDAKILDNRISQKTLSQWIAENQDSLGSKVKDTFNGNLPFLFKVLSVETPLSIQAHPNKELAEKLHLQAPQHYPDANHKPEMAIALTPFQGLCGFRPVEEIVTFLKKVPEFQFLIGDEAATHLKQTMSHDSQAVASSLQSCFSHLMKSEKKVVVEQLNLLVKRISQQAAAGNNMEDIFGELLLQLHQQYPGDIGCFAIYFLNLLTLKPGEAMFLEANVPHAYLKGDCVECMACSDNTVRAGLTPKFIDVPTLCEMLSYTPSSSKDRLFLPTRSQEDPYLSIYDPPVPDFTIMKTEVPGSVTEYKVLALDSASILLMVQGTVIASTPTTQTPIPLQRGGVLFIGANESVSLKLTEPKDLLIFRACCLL
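Test system: Human PMI in coupled enzyme assay | Input: 15 ng/mL PMI | Medium: HEPES-buffered pH 7.4 with magnesium and detergent | Compound: One concentration, 20 µM, in 1% DMSO | Incubation: Enzyme reaction with compound 20 min at room temperature | Detection: Diaphorase-driven resazurin-to-resorufin fluorescence, excitation 544, emission 590 nm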
PMI activator: activators of human PMI, primary screen, biochemical, fluorescence intensity, near-Km mannose 6-phosphate; Mannose-6-phosphate isomerase (Homo sapiens), P34949; purified human PMI, coupled resazurin fluorescence, 20 min; stronger effect = higher value; 1 = vehicle control, 0 substrate-free wells; activation factor at 20 µM; hit rate 0.005% among 190,000; AID 1214, 2008;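 active = activation factor of 2 or more at 20 µM, relative to plate controls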
Active calls of the source: *; / = not tested or not shown.

SMILES	G6PDH CS	Diaph act CS	Diaph inh CS	PMI act satM6P	PMI activator
CCOC(=O)C1=NNC2(c3ccc(Cl)cc3)C(=O)N(c3ccc(C)cc3)C(=O)C12 (centres undefined)	7	0.7	26	0.9	0.7
O=C1C(=O)N(c2ccccc2)C(c2ccccc2[N+](=O)[O-])/C1=C(\O)c1ccccc1 (centres undefined)	13	0.5	51*	0.9	0.9
N=C1/C(=C\c2ccc(-c3cc(Cl)cc(Cl)c3)o2)C(=O)N=C2SC=C(c3ccccc3)N12	-12	0.8	19	0.8	0.8
COc1ccc(N2CSC3=C(C#N)C(c4cc(OC)c(OC)cc4OC)CC(=O)N3C2)c(OC)c1 (centres undefined)	44	0.3	66*	0.6	0.3
c1cn(-c2ccc(-c3ccnc4ncnn34)cc2)cn1	6	1.1	-6	1.2	1.1
COC(=O)/C(=N/Nc1ccccc1C)N1CCCc2ccccc21	0	0.9	14	2*	1.5
O=C(CSc1nnc(Cc2cc(=O)[nH]c(=O)[nH]2)n1-c1ccccc1)N1CCCCC1	1	0.9	12	1	1.1
O=C1CC(c2ccco2)Sc2nc3ccccc3n21 (centres undefined)	12	0.5	51*	0.6	0.6
O=C1c2cccc3c(Nc4ccccc4Cl)c([N+](=O)[O-])cc(c23)C(=O)N1CCO	16	0.4	56*	0.9	0.8
CC1=NN(c2ccc(Cl)c(C(=O)O)c2)C(=O)/C1=C\c1ccc(-c2ccc(C(=O)O)cc2)o1	-8	0.8	18	1	1.4
O=S(=O)(Nc1ccc2c(c1)nc1n2CCN(Cc2ccccc2)C1)c1ccc(Cl)cc1	-1	0.9	12	2.2*	1.6
CN1c2ccccc2N(C)C1(C)c1cccc2ccccc12	-4	0.4	59*	1	0.7
CCC(C)(C(=O)NC1CCCCC1)N(C(=O)CNC(=O)c1ccccc1)c1c(C)n(C)n(-c2ccccc2)c1=O (centres undefined)	6	1	4	1.1	1.1
CC(C)S(=O)(=O)C1=NSC2=NC(=O)/C(=C\c3ccc(-c4ccccc4)o3)C(=N)N21	-5	0.8	24	1.1	1.2
O=C(C1CCN(C2CCN(CC3CC=CCC3)CC2)CC1)N1CCOCC1 (centres undefined)	15	0.8	20	0.9	0.9
COC(=O)c1ncccc1SC	15	0.9	14	0.8	0.9
CCc1ccc(NC(=O)c2ccccc2SC)cc1	3	0.8	19	0.9	0.9
Cc1nc2c(C(=O)NCCc3ccccc3)c[nH]n2c(=O)c1Cl	14	0.2	79*	0.4	0.4
O=S(=O)(Nc1ccc2c(c1)nc1n2CCN(Cc2ccccc2)C1)c1ccccc1	6	0.9	9	1.9	1.5
O=C(O)CC(NC(=O)c1ccncc1)c1ccccc1 (centres undefined)	11	0.9	8	0.8	0.9
C/C(=N/Nc1ccc(C)cc1)C1(C)N(O)C(C)(C)C(c2ccco2)=[N+]1[O-] (centres undefined)	8	0.9	5	2.7*	1.9
O=C1C2=C(c3ccccc31)[N+](=O)[C@@H]1CCCC[C@@H]1N2[O-]	28	0.2	76*	0.6	1.1
Cc1ccc(S(=O)(=O)N/N=C2\C(=O)C3(C)CCC2C3(C)C)cc1 (centres undefined)	11	0.9	8	2.1*	1.8
O=C(CSc1ccc(-c2ccccn2)nn1)c1ccc(F)cc1	-3	0.4	58*	0.4	0.4
COc1cccc(C2SCC(=O)N2c2ccc(Br)cc2)c1OC (centres undefined)	5	1	3	2.2*	1.7
SMILES	G6PDH CS	Diaph act CS	Diaph inh CS	PMI act satM6P	PMI activator
CC1(C)C(c2ccco2)=[N+]([O-])C2(CCCCC2=O)N1O (centres undefined)	1	1	4	1.2	1.2
CCC(C)NC(=O)Nc1ccc(Br)cc1 (centres undefined)	4	0.9	8	1	0.9
COc1ccc(CCN=C(N)Nc2nc(C)cc(C)n2)cc1	2	1.1	-7	1	1
Cc1ccc(S(=O)(=O)NC(=O)c2ccc(-c3ccc(-c4ccccc4)cc3)o2)c(C)c1	8	0.9	15	0.9	1
Cc1cc(Cl)ccc1OCC(=O)N/N=C1\CC2C=CCC12 (centres undefined)	0	0.8	16	0.9	1
O=[N+]([O-])c1ccc(/C=N/NS(=O)(=O)c2ccc(Cl)cc2)o1	13	0.9	11	2.2*	1.6
CCOC(=O)c1c(NC(=S)NC(C)=O)sc(C)c1C	-19	1	0	0.9	0.9
Cc1cccc(-n2c3nc(=O)[nH]c(=O)c-3cc3cc([N+](=O)[O-])ccc32)c1	3	0.5	53*	1.1	1.2
CC(/C=C/C=C/c1ccccc1)=N\NC(=O)c1cccnc1	5	0.8	19	2.1*	1.6
C(=N\Nc1ccccn1)/c1ccc(N2CCOCC2)cc1	8	1	0	0.8	0.9
CCOC(=O)c1c(/N=C/N(C)C)sc(/C=N/Nc2ccccc2)c1-c1ccc(Cl)cc1	0	0.8	20	2.1*	1.5
Nc1[nH]n2c(=O)cc(-c3ccccc3)nc2c1N=Nc1ccccc1	5	0.3	67*	1	0.7
CC(C)c1ccccc1-n1c(SCc2cc(=O)oc3ccc4ccccc4c23)nnc1-c1cccnc1	-17	0.7	25	0.9	0.9
COc1cc(/C=N/NC(=O)c2cc3ccccc3cc2O)ccc1OCCN1CCCCC1	-3	0.1	89*	0.4	0.3
CCc1[nH]c(=O)c(C#N)c2c1CCCC2	-2	1.1	-10	1	1
COc1cc2c(cc1OC)CN(Cc1cc(=O)oc3cc(C)c(Cl)cc13)CC2	-3	0.9	12	2.3*	1.7
CCn1c(=O)n(CC)c2cc(N)ccc21	10	0.3	75*	0.2	0.2
N#Cc1c(N2CCCC(O)C2)nc(N)c2c(N)nc3c(c12)CC(=O)N3C12CC3CC(CC(C3)C1)C2 (centres undefined)	50	0.4	55*	0.4	0.4

From PubChem
